S1P3 agonist = human S1P3 receptor agonists, primary screen, cell-based, primary and confirmation, NFAT-BLA reporter; Sphingosine 1-phosphate receptor 3 (Homo sapiens), Q99500; S1P3 NFAT-BLA reporter cells, agonism, FRET ratio; relative to 1 µM S1P, basal subtracted; activation, % at 4.5 µM; 0.1% of 60,000 active;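 active = activation above the screen-wide mean plus 3 SD, cut at about 4.5% in these data, passing the limit was not always enough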
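Assay system: CHO cells stably expressing human S1P3, Gα16 and NFAT-β-lactamase reporter. Timing: overnight plating, 4 h compound 37 °C, 2 h substrate RT. Signal: β-lactamase FRET emission ratio 460/535 nm. Measure: percent activation versus median 1 µM S1P response, basal-subtracted, per plate. Repeats: primary screen single test, confirmation screen in triplicate.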
S1P1 ag-PAM = S1P1 agonists and agonism potentiators, primary screen, cell-based, primary and confirmation screens, CRE-bla reporter; S1P1 CRE-bla cells, forskolin, beta-lactamase FRET, potentiator mode; S1P1 agonist co-added at EC20, 2 nM; 100% = saturating reference agonist, 0% = basal; Sphingosine 1-phosphate receptor 1 (Homo sapiens), P21453; 0.57% of 56,000 active; activation, % at 9.5 µM;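 active = activation above a cutoff set at the mean activation of all tested compounds plus 3 SD, cut at about 54% in these data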;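 note: forskolin at 4 µM as EC80 and the EC20 agonist is SEW2871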
5HT1E antag = 5-HT1E receptor antagonists, primary screen, cell-based, HTS; 5-hydroxytryptamine receptor 1E (Homo sapiens), P28566; CHO 5-HT1E Ga15 NFAT-bla reporter, FRET, antagonist; inhibition, % at 6 µM; 0.99% of 65,000 active;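 active = inhibition above a set limit, the mean inhibition across every tested compound plus 3 SD, cut at about 29% in these data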;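 note: signal is the 460 over 535 nm emission ratio of beta-lactamase substrate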
Target sequence (P28566 whole entry, looked up): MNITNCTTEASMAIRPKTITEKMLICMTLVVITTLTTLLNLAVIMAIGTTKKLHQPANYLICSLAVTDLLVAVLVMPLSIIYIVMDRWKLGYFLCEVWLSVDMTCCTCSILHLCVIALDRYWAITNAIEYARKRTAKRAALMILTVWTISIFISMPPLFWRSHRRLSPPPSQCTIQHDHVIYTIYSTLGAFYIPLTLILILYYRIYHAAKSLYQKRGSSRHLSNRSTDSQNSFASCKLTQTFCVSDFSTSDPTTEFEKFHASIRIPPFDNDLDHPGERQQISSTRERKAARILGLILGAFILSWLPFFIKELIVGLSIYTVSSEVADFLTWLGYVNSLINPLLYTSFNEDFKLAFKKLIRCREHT
5HT1E ag = 5-HT1E receptor agonists, primary screen, cell-based, HTS; 5-hydroxytryptamine receptor 1E (Homo sapiens), P28566; CHO 5-HT1E Ga15 NFAT-bla reporter, FRET; 0% DMSO wells, 100% control agonist wells; activation, % at 6 µM; 0.69% of 65,000 active; AID 574, 2007;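 active = activation above a set limit, the screen-wide mean activation plus 3 SD, cut at about 8.5% in these data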
5-HT1A blocker = human 5-HT1a receptor antagonists, primary screen, cell-based, CHO, Ga15 NFAT-bla reporter; 0.68% of 62,000 active; 5-hydroxytryptamine receptor 1A (Homo sapiens), P08908; CHO 5-HT1a Ga15 NFAT-bla reporter, antagonist mode; inhibition, % at 10 µM;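 active = inhibition above the mean of all tested compounds plus 3 SD, cut at about 43% in these data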;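 note: receptor stimulated by 5-CT agonist at 100 nM near EC80; beta-lactamase reporter measured by ratiometric fluorescence of a cleavable substrate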
HTR1A agonist = human 5-HT1a receptor agonists, primary screen, cell-based, CHO, Ga15 NFAT-bla reporter; 5-hydroxytryptamine receptor 1A (Homo sapiens), P08908; CHO 5-HT1a Ga15 NFAT-bla reporter, FRET ratio; 0% basal, 100% maximal reference agonist; activation, % at 10 µM; 0.56% of 65,000 active;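 active = activation above the screen-wide mean activation plus 3 SD, cut at about 19% in these data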
A number is an active result; n = inactive; x = no result shown. An excerpt weighted towards active compounds, which were near 2.9% of everything screened.

SMILES	S1P3 agonist	S1P1 ag-PAM	5HT1E antag	5HT1E ag	5-HT1A blocker	HTR1A agonist
CCCCn1nnnc1SCC(=O)Nc1ccc2c(c1)OCO2	n	n	n	n	n	n
CSc1nc2ccc(Nc3nc(N4CCOCC4)nc(N4CCOCC4)n3)cc2s1	n	n	33	n	n	n
CCOc1cccc(OCCCNCCCOC)c1	n	n	n	n	n	n
O=C(CCNC(=O)Cn1ccc2ccccc2c1=O)NCCN1CCc2ccccc2C1	n	n	n	n	n	n
CCC(CC)C(=O)Nc1cc(C)c2c(=O)oc3ccccc3c2n1	n	n	30.7	n	n	n
O=C(NCc1ccco1)C1CCN(C(=O)c2cc3sccc3n2Cc2ccc(Cl)cc2)CC1	n	n	n	n	45	n
CCOC(=O)CN(C(=O)Cn1nnc(-c2ccc(C)cc2)n1)C(CC)C(=O)NC1CCCC1 (stereo not given)	n	n	n	n	n	n
CCN(CC)c1ccc2c(Cl)c(Br)c(=O)oc2c1	n	n	91	n	95	n
COCCOC(=O)c1[nH]c2c(c1C)C(=O)CC(c1ccccc1)C2 (stereo not given)	x	x	67	n	n	n
CC1(C)CC(=O)C(C=Nc2ccc3cn[nH]c3c2)=C(O)C1	n	n	39.8	n	n	n
N=c1c2c(-c3ccccc3)c(-c3ccccc3)n(Cc3ccco3)c2ncn1Cc1ccco1	n	n	n	n	57.4	n
O=C(NCc1ccc2c(c1)OCO2)C1CCN(Cc2cnn(-c3ccccc3)c2-n2cccc2)CC1	x	x	n	12	n	n
CCOC(=O)c1ccc2c(c1)nc(SCC(=O)N1CCCCC1)n2CC	n	n	n	n	n	n
COc1ccc(C2=NOC(C(=O)NCc3ccc(F)cc3)C2)cc1OC (stereo not given)	n	n	70	n	n	n
N#CC1=C(SCc2ccccc2)NC(=O)CC1c1ccco1 (stereo not given)	n	n	n	n	n	n
Cc1nn(-c2ccccc2)c2sc(C(=O)N3CCOCC3)cc12	n	n	36.2	n	n	n
S=C(c1ccc(-c2ccccc2Cl)o1)N1CCOCC1	n	n	n	n	n	n
COc1cccc(C2C(C(=O)c3ccco3)=C(O)C(=O)N2CCCN2CCOCC2)c1OC (stereo not given)	n	x	n	n	n	n
Cc1ncc(CO)c2c1OC(C)(C)OC2	n	n	n	n	n	26.7
COc1cccc(CNc2nc3ccccc3n2CCN2CCCCC2)c1OC	n	n	n	n	42.6	n
COc1ccc2c(CSc3nc4nc(C)cc(C)n4n3)cc(=O)oc2c1	n	n	n	n	n	n
COc1ccc(OCc2nnc(SC(C)C(=O)Nc3nccs3)n2-c2ccccc2)cc1 (stereo not given)	n	n	n	n	n	n
COc1ccc(O)c(-c2cc(-c3cccs3)[nH]n2)c1	n	n	n	n	51	n
O=C(Nc1cccc2cccnc12)c1cccnc1	n	x	n	n	n	39
Cc1cc(C(C)(C)C)c(O)c(C)c1CC1=NCCN1	n	n	n	76.4	x	81.0
SMILES	S1P3 agonist	S1P1 ag-PAM	5HT1E antag	5HT1E ag	5-HT1A blocker	HTR1A agonist
CCOC(=O)c1cnc(-n2nc(C)cc2C)nc1NC1CCCCC1	n	110	n	n	48	n
CC1=CCC2(CO)COC(c3ccccc3O)C1C2 (stereo not given)	n	n	n	n	n	n
CC(C)Cc1nnc(NC(=O)CSc2ncn[nH]2)s1	n	n	n	n	n	112
CCCc1cc(=O)[nH]c(SCC(=O)N(C)C2CCS(=O)(=O)C2)n1 (stereo not given)	n	n	n	n	n	n
CC(=O)Nc1cccc(NC(=O)CCCC(=O)O)c1	n	n	n	28.3	n	n
CCOC(=O)c1ccc2[nH]c(C)c(CCC(C)=O)c(=O)c2c1	n	n	n	n	n	n
CCOC(=O)Nc1ccc2c(c1)N(C(=O)CCN(C)C)c1ccccc1S2	n	n	n	n	45.6	n
CCOc1ccc(N=CC2=C(O)CC(C)(C)CC2=O)cc1	n	n	n	n	n	n
CCNC(=O)CSc1nc2ccccc2c(=O)n1CCCOC(C)C	n	n	n	n	n	n
COc1cccc(CNC(=O)c2nnn(CC(=O)Nc3ccc(C)c(C)c3)c2N)c1	x	x	n	n	n	n
Cc1ccc(CNC(=O)c2cc3c(=O)n4ccccc4nc3n(CC3CCCO3)c2=N)cc1 (stereo not given)	n	n	n	n	x	32
COCCn1c(C)c(C(=O)O)sc1=S	n	n	n	n	n	n
CCOc1ccc(N(CC(=O)O)S(=O)(=O)c2ccc(F)cc2)cc1	n	n	n	n	n	74
CCn1ncc(C2=NOC(C(=O)NCc3ccccc3)C2)c1C (stereo not given)	n	n	37	n	n	n
CCCCNC(=O)CCn1nc(-c2ccccc2)ccc1=O	n	n	n	n	n	n
CCn1c(CNC(=O)c2cccc(C)c2)nc2ccccc21	n	n	n	n	n	n
O=C(CSc1nnc(NC(=O)c2ccco2)s1)NC1CCCCC1	n	n	n	n	n	n
CCn1cc(C(=O)NCc2cccs2)c(=O)c2cc(S(=O)(=O)N3CCOCC3)ccc21	n	n	n	n	n	n
CCn1c(C)nc2cc(C(=O)OCCC(F)(F)F)ccc21	n	n	n	n	n	26.0
COc1ccc(OC)c(N=c2oc3cc(O)ccc3cc2C(N)=O)c1	n	n	n	12.1	n	39.1
CCCCOC(=O)c1[nH]c2c(c1C)C(=O)CC(c1cc(OC)c(OC)c(OC)c1)C2 (stereo not given)	n	134	n	n	n	n
CCN(CC)c1nc2n(c(=O)n1)CCN2CC	n	n	n	n	n	n
N#Cc1c(N)nc(SCc2ccccn2)c(C#N)c1-c1cccs1	n	n	30	n	x	n
OC(CN1CCN(c2ccccc2)CC1)c1ccc2c(c1)CCN2 (stereo not given)	n	n	n	n	n	n

Screening results as filed in PubChem BioAssay.
